This is an account of results in ChEMBL document CHEMBL5223179, “Phenyl Dihydrouracil: An Alternative Cereblon Binder for PROTAC Design” (ACS Med Chem Lett, 2023).

Activity calls are given as the source filed them.

The target of data set [1] is Protein cereblon/DNA damage-binding protein 1 (Homo sapiens, UniProt Q96SW2). The experiment in a line: Displacement of Cy5-O-Len from 6His-tagged CRBN/DDB1 (unknown origin) incubated for 1 hr under dark condition by fluorescence polarization assay. In kind it is protein assay.
Protein cereblon/DNA damage-binding protein 1, sequence (Q96SW2 whole entry): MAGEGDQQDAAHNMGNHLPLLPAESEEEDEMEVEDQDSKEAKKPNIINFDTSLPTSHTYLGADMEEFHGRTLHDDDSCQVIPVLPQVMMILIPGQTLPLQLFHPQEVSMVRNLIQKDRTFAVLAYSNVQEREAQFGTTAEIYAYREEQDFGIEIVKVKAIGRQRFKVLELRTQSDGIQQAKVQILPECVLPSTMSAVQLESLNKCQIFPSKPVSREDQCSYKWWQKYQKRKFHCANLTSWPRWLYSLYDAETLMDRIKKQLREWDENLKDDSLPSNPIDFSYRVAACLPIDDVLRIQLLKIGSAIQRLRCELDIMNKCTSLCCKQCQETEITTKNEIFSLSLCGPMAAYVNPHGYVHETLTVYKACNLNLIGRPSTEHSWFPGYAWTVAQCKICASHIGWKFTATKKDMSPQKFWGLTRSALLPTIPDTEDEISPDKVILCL
Protein cereblon/DNA damage-binding protein 1, sequence (Q16531 whole entry, further chain): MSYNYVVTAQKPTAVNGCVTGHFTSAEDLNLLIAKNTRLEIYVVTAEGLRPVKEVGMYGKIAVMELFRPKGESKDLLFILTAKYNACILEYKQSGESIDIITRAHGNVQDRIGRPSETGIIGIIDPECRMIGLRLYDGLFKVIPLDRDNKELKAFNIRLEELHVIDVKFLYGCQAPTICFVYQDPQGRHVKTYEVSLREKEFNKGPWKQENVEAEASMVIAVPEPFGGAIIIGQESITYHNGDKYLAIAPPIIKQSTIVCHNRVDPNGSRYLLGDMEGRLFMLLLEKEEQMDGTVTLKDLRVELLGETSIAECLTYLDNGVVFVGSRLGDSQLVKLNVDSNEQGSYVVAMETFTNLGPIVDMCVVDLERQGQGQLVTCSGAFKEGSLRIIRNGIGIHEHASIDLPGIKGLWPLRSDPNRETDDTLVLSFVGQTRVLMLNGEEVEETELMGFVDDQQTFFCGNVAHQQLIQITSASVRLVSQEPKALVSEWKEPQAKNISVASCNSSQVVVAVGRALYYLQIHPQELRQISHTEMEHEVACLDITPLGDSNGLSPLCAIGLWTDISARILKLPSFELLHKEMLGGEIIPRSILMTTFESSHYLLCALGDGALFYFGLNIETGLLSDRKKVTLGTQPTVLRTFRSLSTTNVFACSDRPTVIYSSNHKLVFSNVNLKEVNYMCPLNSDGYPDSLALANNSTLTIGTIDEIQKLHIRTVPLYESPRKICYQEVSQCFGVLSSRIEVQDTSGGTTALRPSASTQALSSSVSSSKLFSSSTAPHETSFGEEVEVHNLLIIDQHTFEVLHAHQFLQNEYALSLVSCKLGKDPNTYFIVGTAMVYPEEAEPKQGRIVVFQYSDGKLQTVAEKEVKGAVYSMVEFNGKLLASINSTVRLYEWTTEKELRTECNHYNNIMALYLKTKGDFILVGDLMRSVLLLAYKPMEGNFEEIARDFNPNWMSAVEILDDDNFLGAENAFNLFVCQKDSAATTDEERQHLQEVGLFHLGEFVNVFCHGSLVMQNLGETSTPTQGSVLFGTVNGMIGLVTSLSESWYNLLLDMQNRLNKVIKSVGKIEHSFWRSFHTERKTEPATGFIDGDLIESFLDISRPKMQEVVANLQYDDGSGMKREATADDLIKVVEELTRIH
Data set [2] is described as follows: Metabolic stability in mouse liver microsomes assessed as clearance measured upto 240 mins in presence of NADPH regenerating system by LC-MS/MS analysis. Type of data set: ADME, Microsome. Conditions: 4 h.
Data set [3] can be described thus: Permeability in human Caco-2 cells after 2 hrs by UPLC/MS analysis. In kind it is ADME, cell-based. Conditions: caco-2, 2 h. On the technique in general: Passage across Caco-2 layers is used to estimate intestinal permeability.
The target in data set [4] is T1, Tyrosine-protein kinase Lck (Homo sapiens, UniProt P06239). The experiment in a line: Induction of HiBiT-tagged LCK degradation in human KOPT-K1 cells after 4 hrs by microplate reader analysis. Type of data set: cell-based. For orientation: The HiBiT peptide binds its large partner to form an active luciferase.
Target sequence in this assay (P06239 whole entry): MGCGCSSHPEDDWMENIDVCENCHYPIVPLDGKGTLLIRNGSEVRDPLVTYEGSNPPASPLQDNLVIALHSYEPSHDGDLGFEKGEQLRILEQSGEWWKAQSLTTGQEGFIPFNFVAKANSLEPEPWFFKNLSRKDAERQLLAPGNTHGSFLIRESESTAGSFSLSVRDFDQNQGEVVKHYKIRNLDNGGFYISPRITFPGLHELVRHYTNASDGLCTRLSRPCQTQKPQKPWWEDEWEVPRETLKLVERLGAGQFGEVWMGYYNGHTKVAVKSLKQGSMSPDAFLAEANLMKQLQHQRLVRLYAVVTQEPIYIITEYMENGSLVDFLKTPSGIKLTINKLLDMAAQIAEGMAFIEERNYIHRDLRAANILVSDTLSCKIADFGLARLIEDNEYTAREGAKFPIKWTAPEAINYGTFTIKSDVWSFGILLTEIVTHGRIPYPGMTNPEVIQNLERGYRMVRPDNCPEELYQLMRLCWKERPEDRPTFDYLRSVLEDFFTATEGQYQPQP
Data set [5] concerns KOPTK1. Description: Cytotoxicity against human KOPT-K1 cells incubated for 72 hrs by Celltiter-Glo assay. Conditions: for CC50: read-out: LC50 (the source's name). In kind it is functional. In short, it runs like this:
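Human T-ALL KOPT-K1 cells treated with compounds for 72 h. Viability measured by CellTiter-Glo. LC50 fitted from dose-response data, reported as the mean of three independent experiments ± SD.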
For orientation: In ATP-based viability assays light output follows the ATP content of the culture.

For data set [6], the target named is Eukaryotic peptide chain release factor GTP-binding subunit ERF3A (Homo sapiens) (UniProt P15170). The experiment in a line: Induction of HiBiT-tagged GSPT1 degradation in HEK293T cells upto 10 uM incubated for 4 hrs. In kind it is cell-based. A digest of the protocol:
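HiBiT-tagged GSPT1 in HEK293T cells was measured after compound exposure at concentrations up to 10 μM.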

A short description of data set [7]: Chemical stability of compound in human KOPT-K1 cell culture media assessed as half life incubated upto 48 hrs. In kind it is physicochemical. In short, it runs like this:
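Compound stability followed in KOPT-K1 cell culture medium over time; half-life derived from the remaining compound.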

Data set [8] relates to KOPTK1. Description: Cytotoxicity against human KOPT-K1 cells incubated for 24 hrs by Celltiter-Glo assay. In kind it is functional. The conditions noted are these: read-out: LC50 (the source's name). In short, it runs like this: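 KOPT-K1 human T-ALL cells exposed to compound for 24 h. Viability read by CellTiter-Glo luminescence. LC50 derived from concentration-response curves.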

Data set [9] deals with Eukaryotic peptide chain release factor GTP-binding subunit ERF3A (Homo sapiens) (UniProt P15170). The experiment in a line: Induction of GSPT1 degradation in human KOPT-K1 cells upto 100 nM incubated for 4 hrs by immunoblotting analysis. Type of data set: cell-based. A digest of the protocol:
(§1)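 KOPT-K1 cells were treated with compound at concentrations up to 100 nM. Endogenous GSPT1, IKZF1 and CK1α abundance was assessed by immunoblotting.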

Data set [10] has as its target T1, Tyrosine-protein kinase Lck. Description: Induction of LCK degradation in human KOPT-K1 cells after 4 hrs by immunoblotting analysis. In kind it is cell-based.
Target sequence in this assay (P06239 whole entry): as above
For data set [11] the target is unchanged. Description: Induction of LCK degradation in human KOPT-K1 cells assessed as maximum degradation after 4 hrs by immunoblotting analysis relative to control. Type of data set: cell-based. A digest of the protocol:
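KOPT-K1 cells were treated with increasing concentrations of compound for 4 h. Endogenous LCK was assessed by immunoblot. Degradation was calculated from quantified band intensities, and DC50 from the average of three independent experiments.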
Target sequence in this assay (P06239 2-509 limits assumed): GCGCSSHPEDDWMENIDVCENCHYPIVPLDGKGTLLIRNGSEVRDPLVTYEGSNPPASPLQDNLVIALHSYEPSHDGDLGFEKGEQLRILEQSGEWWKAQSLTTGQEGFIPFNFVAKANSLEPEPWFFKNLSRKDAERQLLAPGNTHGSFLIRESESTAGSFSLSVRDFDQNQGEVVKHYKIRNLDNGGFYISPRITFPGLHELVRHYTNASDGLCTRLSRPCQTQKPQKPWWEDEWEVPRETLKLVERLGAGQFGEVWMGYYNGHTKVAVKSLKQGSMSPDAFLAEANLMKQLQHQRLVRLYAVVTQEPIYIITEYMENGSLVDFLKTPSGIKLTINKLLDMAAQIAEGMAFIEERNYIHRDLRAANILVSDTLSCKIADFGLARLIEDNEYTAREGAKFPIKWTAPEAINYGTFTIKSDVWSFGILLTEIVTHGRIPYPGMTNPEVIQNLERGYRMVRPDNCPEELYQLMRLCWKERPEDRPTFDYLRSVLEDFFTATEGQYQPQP

Data set [12] deals with Casein kinase I isoform alpha (Homo sapiens) (UniProt P48729). The experiment in a line: Induction of CK1alpha degradation in human KOPT-K1 cells upto 100 nM incubated for 4 hrs by immunoblotting analysis. Type of data set: cell-based. A digest of the protocol:
as §1

Data set [13] deals with DNA-binding protein Ikaros (Homo sapiens) (UniProt Q13422). The experiment in a line: Induction of IKZF1 degradation in human KOPT-K1 cells upto 100 nM incubated for 4 hrs by immunoblotting analysis. Type of data set: cell-based. In short, it runs like this:
as §1

Data set [14] in a line: Metabolic stability in mouse liver microsomes assessed as half life measured upto 240 mins in presence of NADPH regenerating system by LC-MS/MS analysis. Type of data set: ADME, Microsome.

Eukaryotic peptide chain release factor GTP-binding subunit ERF3A (Homo sapiens), sequence (P15170 whole entry): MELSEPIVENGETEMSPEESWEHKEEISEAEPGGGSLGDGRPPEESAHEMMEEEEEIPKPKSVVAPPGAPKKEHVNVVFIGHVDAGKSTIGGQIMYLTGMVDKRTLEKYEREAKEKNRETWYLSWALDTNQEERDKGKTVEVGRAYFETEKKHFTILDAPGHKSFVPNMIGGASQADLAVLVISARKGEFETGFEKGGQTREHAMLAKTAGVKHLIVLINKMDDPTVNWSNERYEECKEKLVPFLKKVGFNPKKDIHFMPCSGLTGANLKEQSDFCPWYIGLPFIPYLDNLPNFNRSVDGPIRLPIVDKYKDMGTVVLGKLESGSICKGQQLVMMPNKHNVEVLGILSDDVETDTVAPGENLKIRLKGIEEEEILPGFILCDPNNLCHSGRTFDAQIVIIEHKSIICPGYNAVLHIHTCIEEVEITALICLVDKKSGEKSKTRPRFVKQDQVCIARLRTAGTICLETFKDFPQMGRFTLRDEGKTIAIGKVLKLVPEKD
DNA-binding protein Ikaros (Homo sapiens), sequence (Q13422 whole entry): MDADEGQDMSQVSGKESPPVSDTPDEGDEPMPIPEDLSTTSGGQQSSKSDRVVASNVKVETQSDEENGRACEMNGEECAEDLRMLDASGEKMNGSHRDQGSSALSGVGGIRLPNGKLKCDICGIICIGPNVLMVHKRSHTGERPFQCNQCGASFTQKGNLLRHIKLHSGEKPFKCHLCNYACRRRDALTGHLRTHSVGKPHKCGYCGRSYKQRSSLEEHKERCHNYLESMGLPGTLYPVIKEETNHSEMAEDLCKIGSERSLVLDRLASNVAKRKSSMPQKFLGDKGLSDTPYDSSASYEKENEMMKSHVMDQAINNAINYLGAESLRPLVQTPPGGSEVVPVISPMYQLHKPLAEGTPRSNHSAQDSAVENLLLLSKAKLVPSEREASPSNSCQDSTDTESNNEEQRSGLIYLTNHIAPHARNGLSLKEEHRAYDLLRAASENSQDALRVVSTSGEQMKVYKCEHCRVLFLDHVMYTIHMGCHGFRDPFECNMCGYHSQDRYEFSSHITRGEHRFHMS
Casein kinase I isoform alpha (Homo sapiens), sequence (P48729 2-337 limits assumed): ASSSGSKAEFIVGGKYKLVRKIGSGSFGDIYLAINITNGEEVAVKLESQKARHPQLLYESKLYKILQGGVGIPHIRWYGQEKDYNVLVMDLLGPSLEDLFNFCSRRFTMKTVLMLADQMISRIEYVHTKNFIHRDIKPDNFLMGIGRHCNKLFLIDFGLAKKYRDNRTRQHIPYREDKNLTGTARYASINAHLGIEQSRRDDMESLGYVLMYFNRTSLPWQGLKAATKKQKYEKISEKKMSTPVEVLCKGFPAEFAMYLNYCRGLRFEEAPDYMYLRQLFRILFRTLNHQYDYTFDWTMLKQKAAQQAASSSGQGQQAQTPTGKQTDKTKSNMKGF

In data set [1], `Cc1nc(Nc2ncc(C(=O)Nc3c(C)cccc3Cl)s2)cc(N2CCN(CCCNC(=O)COc3cccc4c3C(=O)N(C3CCC(=O)NC3=O)C4=O)CC2)n1` (stereo not drawn) returned a concentration for half-maximal inhibition (IC50) of 1030 nM. Further, in data set [2], the Stability result is “Unstable”. Further, the permeability entry in data set [3] was “Impermeable”. Also, the half-maximal degradation concentration (DC50) in data set [4] was 13 nM. The values for the CC50 in the data set on KOPTK1 [5] and in the data set with KOPTK1 [8] were 10 nM and 8 nM, respectively. Besides, in data set [6], the result was inactive. Besides, the T1/2 in data set [7] is 13 h.

Consider `Cc1nc(Nc2ncc(C(=O)Nc3c(C)cccc3Cl)s2)cc(N2CCN(CCCC(=O)N3CCN(c4ccc(C5CCC(=O)NC5=O)cc4)CC3)CC2)n1` (stereo not drawn), for which the Stability result in [2] was “Unstable”. Also, the permeability result in [3] is “Impermeable”. This molecule also yielded a half-maximal degradation concentration (DC50) in data set [4] of 8 nM. For the same molecule, in the data set on KOPTK1 [8], the CC50 is 0.005 nM.

Regarding `O=C(O)COc1ccc(N2CCC(=O)NC2=O)cc1`, in the data set with KOPTK1 [5], the outcome was inactive.

Regarding `Cc1nc(Nc2ncc(C(=O)Nc3c(C)cccc3Cl)s2)cc(N2CCN(CCCNC(=O)COc3ccc(N4CCC(=O)NC4=O)cc3)CC2)n1`, the outcome in data set [9], in [12] and in data set [13] was inactive. Besides, the results for the DC50 in data set [10] and in [4] were 8 nM and 15 nM, respectively. In addition, in data set [11], the Emax worked out at 66%. Further, in [2], the Stability result is given as “Unstable”. The permeability result in data set [3] is recorded as “Impermeable”. In addition, the CC50 in the data set on KOPTK1 [5] is 0.005 nM; with KOPTK1 [8], 28 nM. Further, the T1/2 in [7] is more than 48 h.

Consider `Cc1nc(Nc2ncc(C(=O)Nc3c(C)cccc3Cl)s2)cc(N2CCN(CCO)CC2)n1.O` [DASATINIB], for which the half-life in data set [14] was 0.82 h.

Take `Cc1nc(Nc2ncc(C(=O)Nc3c(C)cccc3Cl)s2)cc(N2CCN(CCCNC(=O)COc3ccc(C4CCC(=O)NC4=O)cc3)CC2)n1` (stereo not drawn): the Stability result in data set [2] is on record as “Unstable”. Further, in data set [3], the permeability result is on record as “Impermeable”. In addition, the half-maximal degradation concentration (DC50) in data set [4] turned out to be 6 nM. Besides, in data set [7], the T1/2 was more than 48 h. Besides, the CC50 in the data set with KOPTK1 [8] amounted to 0.24 nM.

For the molecule `Cc1nc(Nc2ncc(C(=O)Nc3c(C)cccc3Cl)s2)cc(N2CCN(CCCC(=O)N3CCN(c4ccc(N5CCC(=O)NC5=O)cc4)CC3)CC2)n1`, the outcome in data set [9], in data set [12] and in data set [13] was inactive. The Emax in [11] came to 98.4%. Moreover, the Stability entry in [2] is recorded as “Unstable”. Also, the permeability entry in data set [3] is “Impermeable”. Also, the CC50 in the data set with KOPTK1 [8] is 37 nM.

Take `O=C1CCN(c2ccc(N3CCNCC3)cc2)C(=O)N1`: the result in the data set with KOPTK1 [5] was inactive.

The term IC50 denotes the point on the concentration scale where inhibition reaches its midpoint. High values mean weaker potency, low ones greater potency. For orientation: DC50 means the concentration at which degradation of the target reaches its halfway point. A low value points to a more potent degrader. By Emax is commonly meant the maximal effect, on the per cent scale that the assay sets. A word on the half-life: it is the time needed for the level to fall by half in the phase considered.
